The source of these data is ChEMBL document CHEMBL5647683 (Oncogene, 2008).

Assay [1] has as its system A-431. In words: Antitumor activity against human A-431 cells xenografted athymic NMRI-nu/nu female mouse as reduction in tumor volume at 75 mg/kg, po administered daily for 25 days relative to control. The settings on record: time 25 day. Format: functional. Put shortly: (§1)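 Female athymic NMRI-nu/nu mice (5–6 weeks, 21–31 g) given 1–5×10⁶ cells into the right flank; MDA-MB-453 tumors started from fresh 2×2×2 mm fragments. At 40–130 mm³, tumors were randomized to weight-based daily oral gavage (10 ml/kg; 1.8% HP-β-CD, 5% acetic acid (10%), 0.5% Natrosol) or vehicle. Caliper measurement 3×/week, volume π/6×L×W². Expressed as cumulative treated/control volume ratio; one-way ANOVA with Dunnett's test.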
Background: In xenograft studies the graft and the host belong to different species.

For assay [2], the system named is A-431. Briefly: Antitumor activity against human A-431 cells xenografted athymic NMRI-nu/nu female mouse as reduction in tumor volume at 2x100 mg/kg, po administered daily for 25 days relative to control. Type of assay: functional. As to conditions: dose 100 mg/kg, time 25 day. Put shortly: as §1
Assay [3] is described as follows: Inhibition of human EGFR L858R-T790M double mutant expressed in mouse BaF3 cells assessed as reduction in cell survival incubated for 48 hrs by WST assay.
Assay [4] is described as follows: Inhibition of human EGFR S752_I759del8 mutant expressed in mouse BaF3 cells assessed as reduction in cell survival incubated for 48 hrs by WST assay.
Assay [5] is described as follows: Inhibition of human EGFR S752_I759del8-T790M mutant expressed in mouse BaF3 cells assessed as reduction in cell survival incubated for 48 hrs by WST assay.
A short description of assay [6]: Inhibition of human EGFR L747_P753del7insS-T790M mutant expressed in mouse BaF3 cells assessed as reduction in cell survival incubated for 48 hrs by WST assay.
Assay [7] is described as follows: Inhibition of human EGFR variant III deletion expressed in mouse BaF3 cells assessed as reduction in cell survival incubated for 48 hrs by WST assay.

In assay [1], `COc1cc2ncnc(Nc3ccc(F)c(Cl)c3)c2cc1OCCCN1CCOCC1` [GEFITINIB] gave a T/C of 46%.
`CS(=O)(=O)CCNCc1ccc(-c2ccc3ncnc(Nc4ccc(OCc5cccc(F)c5)c(Cl)c4)c3c2)o1` [LAPATINIB] showed a T/C in assay [2] of 32%.
Consider `C#Cc1cccc(Nc2ncnc3cc(OCCOC)c(OCCOC)cc23)c1` [ERLOTINIB], for which the IC50 in assay [3] was above 10 µM; in assay [4], 0.033 µM; in assay [5], above 10 µM; in assay [6], above 10 µM; in assay [7], 0.144 µM.

As a reminder, the T/C is the result in the treated group divided by that in the control group, in per cent. A word on the IC50: it is the concentration needed to halve the response being measured.
